Values belong to the compound of their own block, whether it stands above or below them.
Assays:
[1] = test system: Hepatocyte; assay: Total drug uptake in sandwich-cultured human fetal hepatocytes assessed per mg protein at 1 uM after 20 mins in presence of verapamil by liquid scintillation counting method; format: ADME, cell-based
Outline: (§1)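 Sandwich-cultured hepatocytes received 1 µM radiolabeled test compound in HBSS at 37°C, with or without cyclosporine A, verapamil or rifampin. After an ice-cold wash, efflux was started with Ca2+/Mg2+-free HBSS for 20 min. Media and lysates were counted by liquid scintillation. Total uptake is expressed as pmol/mg protein (Bradford), mean ± S.D.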

[2] = test system: Hepatocyte; assay: Total drug uptake in sandwich-cultured human adult hepatocytes assessed per mg protein at 1 uM after 20 mins in absence of rifampin by liquid scintillation counting method; format: ADME, cell-based; outline: as §1
[3] = test system: Hepatocyte; assay: Total drug uptake in sandwich-cultured human adult hepatocytes assessed per mg protein at 1 uM after 20 mins in presence of cyclosporine A by liquid scintillation counting method; format: ADME, cell-based; outline: as §1
[4] = test system: Hepatocyte; assay: Total drug uptake in sandwich-cultured human fetal hepatocytes assessed per mg protein at 1 uM after 20 mins in absence of cyclosporine A by liquid scintillation counting method; format: ADME, cell-based; outline: as §1
[5] = test system: Hepatocyte; assay: Total drug uptake in sandwich-cultured human fetal hepatocytes assessed per mg protein at 1 uM after 20 mins in absence of rifampin by liquid scintillation counting method; format: ADME, cell-based; outline: as §1
[6] = test system: Hepatocyte; assay: Total drug uptake in sandwich-cultured human adult hepatocytes assessed per mg protein at 1 uM after 20 mins in presence of rifampin by liquid scintillation counting method; format: ADME, cell-based; outline: as §1
[7] = test system: Hepatocyte; assay: Total drug uptake in sandwich-cultured human fetal hepatocytes assessed per mg protein at 1 uM after 20 mins in presence of rifampin by liquid scintillation counting method; format: ADME, cell-based; outline: as §1
[8] = test system: Hepatocyte; assay: Total drug uptake in sandwich-cultured human adult hepatocytes assessed per mg protein at 1 uM after 20 mins in presence of verapamil by liquid scintillation counting method; format: ADME, cell-based; outline: as §1
[9] = test system: Hepatocyte; assay: Total drug uptake in sandwich-cultured human adult hepatocytes assessed per mg protein at 1 uM after 20 mins in absence of verapamil by liquid scintillation counting method; format: ADME, cell-based; outline: as §1
[10] = test system: Hepatocyte; assay: Total drug uptake in sandwich-cultured human adult hepatocytes assessed per mg protein at 1 uM after 20 mins in absence of cyclosporine A by liquid scintillation counting method; format: ADME, cell-based; outline: as §1
[11] = test system: Hepatocyte; assay: Total drug uptake in sandwich-cultured human fetal hepatocytes assessed per mg protein at 1 uM after 20 mins in absence of verapamil by liquid scintillation counting method; format: ADME, cell-based; outline: as §1
[12] = test system: Hepatocyte; assay: Total drug uptake in sandwich-cultured human fetal hepatocytes assessed per mg protein at 1 uM after 20 mins in presence of cyclosporine A by liquid scintillation counting method; format: ADME, cell-based; outline: as §1
[13] = test system: Hepatocyte; assay: Drug accumulation in sandwich-cultured human adult hepatocytes assessed per mg protein under Ca2+/Mg2+ free conditions; format: ADME, cell-based
[14] = Cmax in human cord blood
[15] = Cmax in adult human plasma; format: ADME, cell-free
[16] = test system: Hepatocyte; assay: Drug excretion in sandwich-cultured human adult hepatocytes assessed as mean biliary index; format: ADME, cell-based
Outline: (§2)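 Sandwich-cultured hepatocytes (Matrigel overlay, 0.233 mg/ml) were rinsed twice and equilibrated 10 min at 37°C in standard or Ca2+/Mg2+-free HBSS. 1 µM [3H]taurocholate or [3H]17-OHPC in standard HBSS was then added. Accumulation was measured by scintillation counting and normalized to Bradford protein. BEI = (accumulation with Ca/Mg − accumulation without)/accumulation with Ca/Mg × 100. Reported as mean ± S.D. across cultures.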

[17] = biological target: T1, Bile salt export pump (Homo sapiens, UniProt O95342); assay: Inhibition of ABCB11-mediated taurocholate total uptake in sandwich-cultured human fetal hepatocytes at >0.5 uM; format: ADME, cell-based, Hepatocyte
T1 sequence (O95342 whole entry): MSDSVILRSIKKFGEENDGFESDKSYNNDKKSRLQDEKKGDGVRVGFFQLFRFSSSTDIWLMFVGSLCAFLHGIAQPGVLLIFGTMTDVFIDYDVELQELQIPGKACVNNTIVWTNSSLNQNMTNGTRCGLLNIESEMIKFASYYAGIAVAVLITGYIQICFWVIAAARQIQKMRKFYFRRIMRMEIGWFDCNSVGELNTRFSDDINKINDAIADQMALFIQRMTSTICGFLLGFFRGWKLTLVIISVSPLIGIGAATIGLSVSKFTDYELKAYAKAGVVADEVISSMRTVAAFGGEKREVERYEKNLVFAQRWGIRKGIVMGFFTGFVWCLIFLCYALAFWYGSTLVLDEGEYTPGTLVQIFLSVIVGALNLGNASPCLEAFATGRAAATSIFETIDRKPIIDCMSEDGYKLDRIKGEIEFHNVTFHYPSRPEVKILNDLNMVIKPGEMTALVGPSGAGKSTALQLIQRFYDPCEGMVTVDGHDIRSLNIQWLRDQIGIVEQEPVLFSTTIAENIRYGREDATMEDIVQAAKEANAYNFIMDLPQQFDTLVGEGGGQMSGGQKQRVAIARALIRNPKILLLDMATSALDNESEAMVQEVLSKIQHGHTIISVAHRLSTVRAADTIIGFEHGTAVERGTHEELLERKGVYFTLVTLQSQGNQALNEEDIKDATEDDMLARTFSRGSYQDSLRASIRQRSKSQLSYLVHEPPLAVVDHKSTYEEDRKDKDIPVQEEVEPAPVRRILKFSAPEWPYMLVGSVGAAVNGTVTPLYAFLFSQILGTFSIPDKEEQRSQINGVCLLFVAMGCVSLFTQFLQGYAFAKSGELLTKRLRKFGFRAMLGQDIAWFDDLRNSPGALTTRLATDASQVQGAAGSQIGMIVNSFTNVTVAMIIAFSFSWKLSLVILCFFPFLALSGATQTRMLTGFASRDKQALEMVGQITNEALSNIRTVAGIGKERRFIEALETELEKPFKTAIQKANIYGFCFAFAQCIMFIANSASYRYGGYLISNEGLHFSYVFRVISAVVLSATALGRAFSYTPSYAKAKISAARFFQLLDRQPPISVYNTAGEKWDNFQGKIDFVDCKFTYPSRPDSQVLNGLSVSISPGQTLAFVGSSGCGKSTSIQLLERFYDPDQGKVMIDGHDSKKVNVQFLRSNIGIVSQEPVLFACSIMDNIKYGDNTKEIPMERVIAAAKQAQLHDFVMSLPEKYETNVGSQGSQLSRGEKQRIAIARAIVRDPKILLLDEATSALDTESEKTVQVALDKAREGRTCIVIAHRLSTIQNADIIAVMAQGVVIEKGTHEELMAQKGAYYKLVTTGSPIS
Outline: (§3)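 Sandwich-cultured hepatocytes (Matrigel overlay) were given 1 µM [3H]taurocholic acid in standard HBSS at 37°C, with or without increasing 17-OHPC or cyclosporine A (40 µM, positive control). Efflux was run in standard versus Ca2+/Mg2+-free HBSS, with inhibitor present. Canalicular efflux is the buffer difference, set to 100% in controls. Uptake was from scintillation counts normalized to Bradford protein. Triplicates; fetal n = 4, adult n = 6.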

[18] = test system: Hepatocyte; assay: Drug uptake in sandwich-cultured human fetal hepatocytes at 1 uM after 20 mins in presence of warm media at 37 degC by liquid scintillation counting method; format: ADME, cell-based
[19] = test system: Hepatocyte; assay: Drug accumulation in sandwich-cultured human fetal hepatocytes assessed per mg protein under Ca2+/Mg2+ conditions; format: ADME, cell-based
[20] = biological target: T1, Bile salt export pump; assay: Inhibition of ABCB11-mediated taurocholate efflux in sandwich-cultured human fetal hepatocytes at 0.5 to 10 uM; format: ADME, cell-based, Hepatocyte; outline: as §3
[21] = biological target: T1, Bile salt export pump; assay: Inhibition of ABCB11-mediated taurocholate total uptake in sandwich-cultured human adult hepatocytes at >50 uM; format: ADME, cell-based, Hepatocyte; outline: as §3
[22] = test system: Hepatocyte; assay: Drug accumulation in sandwich-cultured human adult hepatocytes assessed per mg protein under Ca2+/Mg2+ conditions; format: ADME, cell-based
[23] = test system: Hepatocyte; assay: Drug accumulation in sandwich-cultured human fetal hepatocytes assessed per mg protein under Ca2+/Mg2+ free conditions; format: ADME, cell-based
[24] = biological target: T1, Bile salt export pump; assay: Inhibition of ABCB11-mediated taurocholate efflux in sandwich-cultured human adult hepatocytes at 5 to 100 uM; format: ADME, cell-based, Hepatocyte; outline: as §3
[25] = test system: Hepatocyte; assay: Drug excretion in sandwich-cultured human fetal hepatocytes assessed as mean biliary index; format: ADME, cell-based; outline: as §2
[26] = test system: Hepatocyte; assay: Drug uptake in sandwich-cultured human adult hepatocytes at 1 uM after 20 mins in presence of warm media at 37 degC by liquid scintillation counting method; format: ADME, cell-based
Outline: (§4)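 Sandwich-cultured hepatocytes were loaded for 20 min in standard HBSS containing 1 µM 17-OHPC and 1 µM TCA, at 37°C or at 4°C. Cells were washed ice-cold, and efflux was started with Ca2+/Mg2+-free HBSS at the matching temperature. Media and lysates were counted by liquid scintillation and normalized to protein. Triplicate treatments.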

[27] = test system: Hepatocyte; assay: Drug uptake in sandwich-cultured human adult hepatocytes at 1 uM after 20 mins in presence of cold media at 4 degC by liquid scintillation counting method; format: ADME, cell-based; outline: as §4
[28] = test system: Hepatocyte; assay: Drug uptake in sandwich-cultured human fetal hepatocytes at 1 uM after 20 mins in presence of cold media at 4 degC by liquid scintillation counting method; format: ADME, cell-based

- Drug uptake [1]: 281 pmol
- Drug uptake [2]: 611 pmol
- Drug uptake [3]: 494 pmol
- Drug uptake [4]: 284 pmol
- Drug uptake [5]: 267 pmol
- Drug uptake [6]: 565 pmol
- Drug uptake [7]: 241 pmol
- Drug uptake [8]: 347 pmol
- Drug uptake [9]: 341 pmol
- Drug uptake [10]: 476 pmol
- Drug uptake [11]: 263 pmol
- Drug uptake [12]: 304 pmol
SMILES: [3H]C1C2=CC(=O)C([3H])C([3H])[C@]2(C)[C@H]2CC[C@@]3(C)[C@@H](CC[C@]3(O[14C](=O)CCCCC)C(C)=O)[C@@H]2C1[3H] (some centres undefined)

- Drug uptake [13]: 628 pmol
- Cmax [14]: 20 nM
- Cmax [15]: 70 nM
- Drug excretion [16]: 6.2%
- inhibition (INH) [17]: Active
- Drug uptake [18]: Active
- Drug uptake [19]: 320 pmol
- inhibition (INH) [20]: Active
- inhibition (INH) [21]: Active
- Drug uptake [22]: 680 pmol
- Drug uptake [23]: 294 pmol
- inhibition (INH) [24]: Active
- Drug excretion [25]: 7%
- Drug uptake [26]: Active
- Drug uptake [27]: Not Active
- Drug uptake [28]: Not Active
SMILES: CCCCCC(=O)O[C@]1(C(C)=O)CC[C@H]2[C@@H]3CCC4=CC(=O)CC[C@]4(C)[C@H]3CC[C@@]21C [HYDROXYPROGESTERONE CAPROATE]

SMILES: C[C@H](CCC(=O)NCCS(=O)(=O)O)[C@H]1CC[C@H]2[C@@H]3[C@H](O)C[C@@H]4C[C@H](O)CC[C@]4(C)[C@H]3C[C@H](O)[C@]12C [TAUROCHOLIC ACID]
- Drug uptake [13]: 21 pmol
- Drug uptake [18]: Active
- Drug uptake [19]: 34 pmol
- Drug uptake [22]: 85 pmol
- Drug uptake [23]: 23 pmol
- Drug uptake [28]: Not Active

Reference: ChEMBL document CHEMBL3526123, “Hepatobiliary disposition of 17-OHPC and taurocholate in fetal human hepatocytes: a comparison with adult human hepatocytes” (Drug Metab Dispos, 2013)
